Test results: paper PMC3134314 (ACS chemical neuroscience, 2011)
“And” between values parts separate entries of the source, which are not always exact repeats. Identical values can stand only once. Like-named read-outs stand apart in the source and are kept apart here.

What was measured:
[1] = tested on: voltage-gated Na+ channels in CAD cells; test: Frequency; assay type: cell-based; details: 10 Hz; for Pulse in the train at which use-dependent block was first observed: 30-pulse train
How it was run: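 CAD cells were whole-cell clamped at −80 mV and given a train of 30 pulses (20 ms to −10 mV) at 10 Hz, with test compound (100, 8.5 or 15 μM) or control. Available current was the peak at pulse N divided by the pulse 1 peak. 5–7 cells per condition, averaged ± SEM.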

[2] = tested on: voltage-gated Na+ channels in CAD cells; test: Development of inhibition/slow inactivation of Na+ currents in CAD cells; assay type: cell-based; details: vehicle 0.52 ± 0.09
[3] = tested on: voltage-gated Na+ channels in CAD cells; test: Recovery of Na+ channels from inactivation/block in CAD cells; assay type: cell-based; details: vs control
How it was run: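 CAD cells under whole-cell clamp, test compound (100, 8.5 or 15 μM) or control. Cells were held at −120 mV and depolarized to 0 mV, for 5 s (slow inactivation) or a 10 ms prepulse. They were then returned to −120 mV for a variable recovery interval before a test step to 0 mV. Sweeps ran at 0.5 Hz for short recoveries and slower for longer ones.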

[4] = tested on: voltage-gated Na+ channels in CAD cells; details: earlier study; cited from earlier work
[5] = tested on: voltage-gated Na+ channels in CAD cells; details: 30 μM; cited from earlier work
[6] = tested on: voltage-gated Na+ channels in CAD cells; assay type: cell-based; details: for Maximal fraction of current unavailable by depolarization: 20 mV, control 0.42 ± 0.02
[7] = tested on: voltage-gated Na+ channels in CAD cells; assay type: cell-based
How it was run: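 Steady-state fast inactivation in whole-cell clamped CAD cells used a 500 ms conditioning pulse. Test compound ranged 0.3–500 μM; control was DMSO vehicle. Recordings were taken 3–4 min after break-in and compared with drug-free cells. V1/2 and k came from single Boltzmann fits of each recording, averaged as mean ± SEM. n = 7 for V1/2, n = 6 for τinact. Student's t-test vs DMSO.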

[8] = tested on: tibial-nerve injury (TNI) mechanical hypersensitivity; test: Tibial-nerve injury; assay type: in vivo, Sprague–Dawley rats; details: rats, 10 mg/kg i.p.
[9] = tested on: formalin-induced pain, chronic (late-phase) inflammatory pain; test: Formalin-induced pain model; assay type: in vivo; details: mouse, i.p., the lower the percent the more effective the compound
site 2 sodium channel = test: Site 2 sodium channel binding; details: 10 μM, Cerep, data not shown
E18 rat cortical neurons = test: KCl-induced Ca2+ influx, Fura-2 imaging; assay type: cell-based; details: 100 μM, 46.5 mM KCl

## COC[C@@H](NC(C)=O)C(=O)NCc1ccccc1 [(R)-4, Lacosamide, reference compound]
[1]; 100 μM
  Peak current lower than control at the last pulse (pulse 30): ~ 9%
  Pulse in the train at which use-dependent block was first observed: ~19 pulse
[2]; 100 μM
  Fraction of current available at 8 s prepulse duration: 0.32 ± 0.01
[3]; 100 μM
  Time course of recovery from the 10-ms depolarization: not different from control
[3]; 100 μM, significant between 100–512 ms
  Recovery kinetics after 5 s depolarization (slow inactivation induced): slowed recovery kinetics
[4]
  Inhibition of peak Na+ currents: ~ 40%
[5]
  Shift in V1/2 of fast inactivation: 0.7 mV

## COC[C@@H](NC(C)=O)C(=O)NCc1ccc(OCc2cccc(F)c2)cc1 [(R)-7]
[6]; 30 μM, vs cells without drug
  Fraction of current available at −50 mV: significantly decreased the fraction of current available
[6]; 30 μM
  Maximal fraction of current unavailable by depolarization: 0.91 ± 0.01
[7]; 0.3 μM, DMSO 1.32 ± 0.12 ms
  Time constant for inactivation (τinact): 0.73 ± 0.05 ms
[7]; 30 μM
  Shift in V1/2 of fast inactivation in the hyperpolarizing direction: ~ 21.4 mV and 21.4 mV
[7]; 30 μM, DMSO −63.2 ± 0.9 mV
  V1/2 value for fast inactivation: −84.6 ± 1.2 mV
[1]; 8.5 μM
  Peak current lower than control at the last pulse (pulse 30): 40%
  Pulse in the train at which use-dependent block was first observed: 3 pulse
[2]; 8.5 μM
  Fraction of current available at 8 s prepulse duration: 0.20 ± 0.04
[3]; 8.5 μM
  Time course of recovery from the 10-ms depolarization: slight slowing
[3]; 8.5 μM, significant between 100 ms to 2 s
  Recovery kinetics after 5 s depolarization (slow inactivation induced): slowed recovery kinetics
[8]; 14 days after TNI, 1 hour after administration
  Reversal of tactile hypersensitivity: ~ 90%
[8]; four weeks after TNI, 24 hours
  Mechanical withdrawal thresholds 24 hours after injection: returned to pre-drug levels
[9]; 15 mg/kg
  Protection vs control, chronic (late-phase) inflammatory pain: 44%

## COC[C@@H](NC(C)=O)C(=O)NCc1ccc(COc2ccccc2F)cc1 [(R)-10]
[6]
  Fold lower IC50 for slow inactivation compared with (R)-4 (85 μM): 16 fold
[6]; 100 μM
  Maximal fraction of current unavailable by depolarization: 0.90 ± 0.007
[7]; 100 μM
  Shift in V1/2 of fast inactivation in the hyperpolarizing direction: 17.6 mV
Site 2 sodium channel
  Displacement, site 2 sodium channel binding: 31–46%

## COC[C@@H](NC(C)=O)C(=O)NCc1ccc(-c2cccc(F)c2)cc1 [(R)-11]
[6]; 30 μM
  Maximal fraction of current unavailable by depolarization: 0.94 ± 0.004
[7]; 30 μM
  Shift in V1/2 of fast inactivation in the hyperpolarizing direction: 8.0 mV
[1]; 15 μM
  Peak current lower than control at the last pulse (pulse 30): 45%
  Pulse in the train at which use-dependent block was first observed: 3 pulse
[2]; 15 μM
  Fraction of current available at 8 s prepulse duration: 0.12 ± 0.04
[3]; 15 μM
  Time course of recovery from the 10-ms depolarization: not different from control
[3]; 15 μM, significant between 100 ms to 2 s
  Recovery kinetics after 5 s depolarization (slow inactivation induced): slowed recovery kinetics
[9]; 12 mg/kg
  Protection vs control, chronic (late-phase) inflammatory pain: 97%
Site 2 sodium channel
  Displacement, site 2 sodium channel binding: 31–46%

## COC[C@H](NC(C)=O)C(=O)NCc1ccccc1 [(S)-4]
E18 rat cortical neurons
  Inhibition of Ca2+ amplitude (KCl-induced Ca2+ influx): 13.74 ± 1.26%
[4]
  Inhibition of peak Na+ currents: no inhibition

## COC[C@H](NC(C)=O)C(=O)NCc1ccc(OCc2cccc(F)c2)cc1 [(S)-7]
[6]; 500 μM (highest dose)
  Fraction of current available at −50 mV: reduced the available current but not to the extent observed with (R)-7
[6]; 5 s conditioning prepulses
  Potential above which (more depolarized) slow inactivation was observed: > −80 mV
[6]; 500 μM
  Maximal fraction of current unavailable by depolarization: 0.76 ± 0.02
[7]; 500 μM
  Shift in V1/2 of fast inactivation in the hyperpolarizing direction: 19.9 mV
